# Test results reported in ChEMBL document CHEMBL4376814, “Novel cyclin-dependent kinase 9 (CDK9) inhibitor with suppression of cancer stemness activity against non-small-cell lung cancer” (Eur J Med Chem, 2019).
# Tests used:
# [1] = biological target: Serine/threonine-protein kinase 10 (Homo sapiens) (UniProt O94804); experiment: Inhibition of recombinant human LOK (1 to 348 residues) at 1 uM using RLGRDKYKTLRQIRQ as substrate measured after 40 mins in presence of [gamma33P]ATP by scintillation counting method relative to control
# Sequence of Serine/threonine-protein kinase 10 (Homo sapiens) (O94804 whole entry, looked up, the tested form may be a part): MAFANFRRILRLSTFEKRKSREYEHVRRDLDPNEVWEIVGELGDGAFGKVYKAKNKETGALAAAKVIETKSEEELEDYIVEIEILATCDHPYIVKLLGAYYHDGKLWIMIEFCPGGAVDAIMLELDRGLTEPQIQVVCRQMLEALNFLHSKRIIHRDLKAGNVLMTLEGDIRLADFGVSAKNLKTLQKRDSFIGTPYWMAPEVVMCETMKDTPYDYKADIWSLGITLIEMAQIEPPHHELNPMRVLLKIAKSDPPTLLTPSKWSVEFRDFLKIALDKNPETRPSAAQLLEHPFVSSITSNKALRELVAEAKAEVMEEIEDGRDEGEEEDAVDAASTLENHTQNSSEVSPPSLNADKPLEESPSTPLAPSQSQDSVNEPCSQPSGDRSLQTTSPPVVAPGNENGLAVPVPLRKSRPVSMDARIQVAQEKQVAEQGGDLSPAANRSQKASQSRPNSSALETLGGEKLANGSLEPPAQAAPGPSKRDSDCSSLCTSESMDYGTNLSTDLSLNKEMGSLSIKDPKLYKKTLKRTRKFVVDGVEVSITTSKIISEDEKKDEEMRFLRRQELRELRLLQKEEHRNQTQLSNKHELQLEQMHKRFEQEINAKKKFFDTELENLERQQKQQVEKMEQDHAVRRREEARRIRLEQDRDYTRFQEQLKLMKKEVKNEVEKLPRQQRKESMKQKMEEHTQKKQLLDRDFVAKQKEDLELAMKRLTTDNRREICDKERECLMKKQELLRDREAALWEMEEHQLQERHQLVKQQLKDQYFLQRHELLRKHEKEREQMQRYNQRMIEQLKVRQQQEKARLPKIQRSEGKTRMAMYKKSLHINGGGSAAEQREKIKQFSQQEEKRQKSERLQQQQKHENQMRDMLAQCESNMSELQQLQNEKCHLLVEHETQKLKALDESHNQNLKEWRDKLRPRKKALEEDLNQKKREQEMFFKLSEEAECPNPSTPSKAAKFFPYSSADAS
# [2] = biological target: Death-associated protein kinase 3 (Homo sapiens) (UniProt O43293); experiment: Inhibition of recombinant human ZIPK (1 to 290 residues) at 1 uM using KKLNRTLSFAEPG as substrate measured after 40 mins in presence of [gamma33P]ATP by scintillation counting method relative to control
# How it was run: (§1)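 Single-point inhibition at 1 µM was measured in the Eurofins KinaseProfiler panel. Values are the mean of two independent experiments.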
# [3] = biological target: Tyrosine-protein kinase JAK2 (Homo sapiens) (UniProt O60674); experiment: Inhibition of recombinant human JAK2 (808 to end residues) at 1 uM using KTFCGTPEYLAPEVRREPRILSEEEQEMFRDFDYIADWC as substrate measured after 40 mins in presence of [gamma33P]ATP by scintillation counting method relative to control
# [4] = biological target: Transcription initiation factor TFIID subunit 1-like (Homo sapiens) (UniProt Q8IZX4); experiment: Inhibition of recombinant human TAF1L (1428 to end residues) at 1 uM using RRRFRPASPLRGPPK as substrate after 120 mins in presence of [gamma33P]ATP by scintillation counting analysis relative to control
# [5] = biological target: Calcium/calmodulin-dependent protein kinase type 1D (Homo sapiens) (UniProt Q8IU85); experiment: Inhibition of recombinant full-length human CaMK1delta at 1 uM using calmodulin as substrate measured after 40 mins in presence of [gamma33P]ATP by scintillation counting method relative to control
# Sequence of Calcium/calmodulin-dependent protein kinase type 1D (Homo sapiens) (Q8IU85 whole entry, looked up, the tested form may be a part): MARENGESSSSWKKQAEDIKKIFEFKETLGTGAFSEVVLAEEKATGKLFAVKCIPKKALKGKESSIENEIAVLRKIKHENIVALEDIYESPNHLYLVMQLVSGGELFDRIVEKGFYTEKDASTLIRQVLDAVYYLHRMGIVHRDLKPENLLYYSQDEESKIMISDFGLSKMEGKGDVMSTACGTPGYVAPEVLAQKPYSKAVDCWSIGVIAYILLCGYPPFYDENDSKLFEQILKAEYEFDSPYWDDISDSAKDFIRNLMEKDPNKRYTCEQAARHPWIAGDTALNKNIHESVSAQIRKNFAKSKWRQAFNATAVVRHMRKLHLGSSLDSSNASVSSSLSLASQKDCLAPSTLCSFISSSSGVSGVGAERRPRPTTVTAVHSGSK
# [6] = biological target: Serine/threonine-protein kinase MRCK beta (Homo sapiens) (UniProt Q9Y5S2); experiment: Inhibition of recombinant human MRCKbeta (1 to 473 residues) at 1 uM using KKRNRTLTV as substrate measured after 40 mins in presence of [gamma33P]ATP by scintillation counting method relative to control
# [7] = system: Serine/threonine-protein kinase Sgk2 (Homo sapiens), Q9HBY8 [S416D]; experiment: Inhibition of recombinant human SGK2 S416D mutant (54 to end residues) at 1 uM using GRPRTSSFAEGKK as substrate measured after 40 mins in presence of [gamma33P]ATP by scintillation counting method relative to control
# [8] = biological target: Testis-specific serine/threonine-protein kinase 1 (Homo sapiens) (UniProt Q9BXA7); experiment: Inhibition of recombinant full-length human TSSK1 at 1 uM using KKKVSRSGLYRSPSMPENLNRPR as substrate measured after 40 mins in presence of [gamma33P]ATP by scintillation counting method relative to control
# [9] = biological target: Ephrin type-A receptor 2 (Homo sapiens) (UniProt P29317); experiment: Inhibition of recombinant human EphA2 (596 to 900 residues) at 1 uM using poly(Glu, Tyr) 4:1 as substrate measured after 40 mins in presence of [gamma33P]ATP by scintillation counting method relative to control
# [10] = biological target: Focal adhesion kinase 1 (Homo sapiens) (UniProt Q05397); experiment: Inhibition of recombinant human FAK (411 to 686 residues) at 1 uM using EEEEYEEEEEEYYIIEEEEEEYEEEEEEYYEEEEEEKKKK as substrate measured after 40 mins in presence of [gamma33P]ATP by scintillation counting method relative to control
# Sequence of Focal adhesion kinase 1 (Homo sapiens) (Q05397 2-1052 limits assumed): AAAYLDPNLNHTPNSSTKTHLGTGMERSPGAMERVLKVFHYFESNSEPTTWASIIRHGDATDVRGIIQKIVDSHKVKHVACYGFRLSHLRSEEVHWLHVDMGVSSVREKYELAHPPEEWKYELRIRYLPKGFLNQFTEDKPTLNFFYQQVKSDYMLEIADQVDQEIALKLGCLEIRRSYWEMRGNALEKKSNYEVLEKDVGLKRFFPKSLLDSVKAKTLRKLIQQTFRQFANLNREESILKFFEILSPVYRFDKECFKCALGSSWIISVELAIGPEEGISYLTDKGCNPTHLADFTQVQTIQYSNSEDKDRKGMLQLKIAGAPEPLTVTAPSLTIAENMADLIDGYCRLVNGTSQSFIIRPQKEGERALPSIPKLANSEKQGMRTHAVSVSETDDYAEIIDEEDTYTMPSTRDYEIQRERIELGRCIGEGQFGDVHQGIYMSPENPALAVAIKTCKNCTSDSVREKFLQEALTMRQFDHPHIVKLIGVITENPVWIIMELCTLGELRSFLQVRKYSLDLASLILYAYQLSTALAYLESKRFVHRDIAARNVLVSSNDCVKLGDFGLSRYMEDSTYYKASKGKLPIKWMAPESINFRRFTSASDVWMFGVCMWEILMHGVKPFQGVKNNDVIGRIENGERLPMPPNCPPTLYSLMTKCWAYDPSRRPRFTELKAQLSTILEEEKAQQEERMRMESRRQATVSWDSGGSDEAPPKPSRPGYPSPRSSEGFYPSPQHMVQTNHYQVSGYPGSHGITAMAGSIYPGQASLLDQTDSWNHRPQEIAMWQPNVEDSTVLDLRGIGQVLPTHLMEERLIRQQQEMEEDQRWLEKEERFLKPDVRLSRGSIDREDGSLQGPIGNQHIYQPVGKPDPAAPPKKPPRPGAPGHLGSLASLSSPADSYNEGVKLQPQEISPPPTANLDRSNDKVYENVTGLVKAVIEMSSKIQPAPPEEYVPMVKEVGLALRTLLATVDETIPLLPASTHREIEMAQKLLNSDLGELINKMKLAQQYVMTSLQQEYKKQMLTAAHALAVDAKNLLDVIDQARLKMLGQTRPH
# [11] = biological target: Testis-specific serine/threonine-protein kinase 2 (Homo sapiens) (UniProt Q96PF2); experiment: Inhibition of recombinant full-length human TSSK2 at 1 uM using KKKVSRSGLYRSPSMPENLNRPR as substrate measured after 40 mins in presence of [gamma33P]ATP by scintillation counting method relative to control
# [12] = biological target: Aurora kinase C (Homo sapiens) (UniProt Q9UQB9); experiment: Inhibition of recombinant human AURKC (35 to end residues) at 1 uM using AKRRRLSSLRA as substrate measured after 40 mins in presence of [gamma33P]ATP by scintillation counting method relative to control
# Sequence of Aurora kinase C (Homo sapiens) (Q9UQB9 whole entry): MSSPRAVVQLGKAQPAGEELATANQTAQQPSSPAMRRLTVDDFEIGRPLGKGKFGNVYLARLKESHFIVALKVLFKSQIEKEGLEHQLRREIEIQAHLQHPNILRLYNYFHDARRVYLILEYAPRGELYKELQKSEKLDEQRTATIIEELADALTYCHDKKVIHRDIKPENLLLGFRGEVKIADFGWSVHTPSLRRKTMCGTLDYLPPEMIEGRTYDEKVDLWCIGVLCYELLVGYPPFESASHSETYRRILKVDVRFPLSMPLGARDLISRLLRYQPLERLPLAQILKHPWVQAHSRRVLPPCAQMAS
# [13] = system: RAC-beta serine/threonine-protein kinase (Homo sapiens), P31751 [S474D]; experiment: Inhibition of recombinant human pkb-beta S474D mutant (120 to end residues) at 1 uM using GRPRTSSFAEGKK as substrate measured after 40 mins in presence of [gamma33P]ATP by scintillation counting method relative to control
# Sequence of RAC-beta serine/threonine-protein kinase (Homo sapiens), P31751 [S474D] (P31751 whole entry S474D): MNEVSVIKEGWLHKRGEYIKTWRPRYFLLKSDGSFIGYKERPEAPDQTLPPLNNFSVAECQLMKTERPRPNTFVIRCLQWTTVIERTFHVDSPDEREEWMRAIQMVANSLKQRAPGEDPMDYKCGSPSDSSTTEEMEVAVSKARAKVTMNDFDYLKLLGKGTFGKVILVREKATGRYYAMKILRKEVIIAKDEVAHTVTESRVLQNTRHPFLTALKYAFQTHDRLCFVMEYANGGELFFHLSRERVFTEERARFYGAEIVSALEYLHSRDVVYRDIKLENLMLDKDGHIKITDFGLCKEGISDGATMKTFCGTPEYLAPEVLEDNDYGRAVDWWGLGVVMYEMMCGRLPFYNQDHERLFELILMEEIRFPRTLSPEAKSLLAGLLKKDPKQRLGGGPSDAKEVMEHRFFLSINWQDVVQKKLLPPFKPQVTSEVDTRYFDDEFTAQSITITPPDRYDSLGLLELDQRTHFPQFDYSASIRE
# [14] = biological target: Activin receptor type-1-like (Homo sapiens) (UniProt P37023); experiment: Inhibition of recombinant human ALK1 (142 to end residues) at 1 uM using casein as substrate measured after 40 mins in presence of [gamma33P]ATP by scintillation counting method relative to control
# Sequence of Activin receptor type-1-like (Homo sapiens) (P37023 whole entry, the tested form may be a part): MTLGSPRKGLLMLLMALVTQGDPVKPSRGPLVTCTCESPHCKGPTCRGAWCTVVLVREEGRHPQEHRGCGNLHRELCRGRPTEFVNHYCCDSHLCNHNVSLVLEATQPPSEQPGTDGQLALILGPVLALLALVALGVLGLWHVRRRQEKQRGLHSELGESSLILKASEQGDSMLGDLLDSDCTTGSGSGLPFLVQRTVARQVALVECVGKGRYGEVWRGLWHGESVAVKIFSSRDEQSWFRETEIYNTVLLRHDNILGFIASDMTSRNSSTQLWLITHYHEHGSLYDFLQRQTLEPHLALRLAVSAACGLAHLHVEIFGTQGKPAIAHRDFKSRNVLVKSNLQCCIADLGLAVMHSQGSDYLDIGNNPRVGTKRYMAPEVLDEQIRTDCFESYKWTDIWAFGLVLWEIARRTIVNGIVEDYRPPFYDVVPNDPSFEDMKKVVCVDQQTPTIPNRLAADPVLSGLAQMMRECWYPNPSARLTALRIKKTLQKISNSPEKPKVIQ
# [15] = biological target: Serine/threonine-protein kinase ULK2 (Homo sapiens) (UniProt Q8IYT8); experiment: Inhibition of human ULK2 (1 to 306 residues) using casein as substrate measured after 40 mins in presence of [gamma33P]ATP by scintillation counting method relative to control
# [16] = biological target: Tyrosine-protein kinase receptor TYRO3 (Homo sapiens) (UniProt Q06418); experiment: Inhibition of human RSE (451 to end residues) at 1 uM using KVEKIGEGTYGVVYK as substrate measured after 40 mins in presence of [gamma33P]ATP by scintillation counting method relative to control
# Sequence of Tyrosine-protein kinase receptor TYRO3 (Homo sapiens) (Q06418 whole entry): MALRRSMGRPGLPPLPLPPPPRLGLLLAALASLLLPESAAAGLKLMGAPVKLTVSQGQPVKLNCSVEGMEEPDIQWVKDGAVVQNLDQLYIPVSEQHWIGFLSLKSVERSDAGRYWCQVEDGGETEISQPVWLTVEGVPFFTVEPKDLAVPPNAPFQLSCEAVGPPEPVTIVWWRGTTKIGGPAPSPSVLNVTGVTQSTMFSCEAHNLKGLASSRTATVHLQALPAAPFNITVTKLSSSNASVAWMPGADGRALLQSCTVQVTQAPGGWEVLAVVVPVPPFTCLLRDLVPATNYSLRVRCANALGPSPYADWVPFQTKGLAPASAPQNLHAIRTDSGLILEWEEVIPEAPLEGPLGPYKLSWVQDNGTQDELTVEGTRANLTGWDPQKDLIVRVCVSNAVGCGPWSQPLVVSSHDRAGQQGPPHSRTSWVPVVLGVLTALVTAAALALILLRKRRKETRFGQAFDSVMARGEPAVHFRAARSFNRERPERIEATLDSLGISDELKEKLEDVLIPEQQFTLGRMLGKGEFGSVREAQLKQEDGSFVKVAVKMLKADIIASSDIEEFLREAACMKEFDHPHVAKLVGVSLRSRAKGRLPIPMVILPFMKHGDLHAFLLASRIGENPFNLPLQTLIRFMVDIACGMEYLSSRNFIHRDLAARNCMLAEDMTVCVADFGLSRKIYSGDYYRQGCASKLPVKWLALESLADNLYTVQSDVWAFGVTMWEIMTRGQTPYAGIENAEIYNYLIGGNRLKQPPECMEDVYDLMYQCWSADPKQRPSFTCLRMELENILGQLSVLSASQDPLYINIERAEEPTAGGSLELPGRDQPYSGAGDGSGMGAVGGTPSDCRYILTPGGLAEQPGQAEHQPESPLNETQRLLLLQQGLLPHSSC
# How it was run: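 Percent inhibition of kinase activity at a single compound concentration, measured by the outsourced Eurofins KinaseProfiler panel. Values are the mean of two independent experiments.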
# [17] = biological target: Calcium/calmodulin-dependent protein kinase kinase 1 (Homo sapiens) (UniProt Q8N5S9); experiment: Inhibition of recombinant full-length human CaMKK1 at 1 uM using calmodulin as substrate measured after 40 mins in presence of [gamma33P]ATP by scintillation counting method relative to control
# [18] = biological target: Testis-specific serine/threonine-protein kinase 4 (Homo sapiens) (UniProt Q6SA08); experiment: Inhibition of recombinant full-length human TSSK4 at 1 uM using KKLNRTLSFAEPG as substrate measured after 40 mins in presence of [gamma33P]ATP by scintillation counting method relative to control
# [19] = biological target: MAP kinase-interacting serine/threonine-protein kinase 2 (Homo sapiens) (UniProt Q9HBH9); experiment: Inhibition of recombinant full-length human Mnk2 at 1 uM using myelin basic protein as substrate measured after 40 mins in presence of [gamma33P]ATP by scintillation counting method relative to control
# Sequence of MAP kinase-interacting serine/threonine-protein kinase 2 (Homo sapiens) (Q9HBH9 whole entry, looked up): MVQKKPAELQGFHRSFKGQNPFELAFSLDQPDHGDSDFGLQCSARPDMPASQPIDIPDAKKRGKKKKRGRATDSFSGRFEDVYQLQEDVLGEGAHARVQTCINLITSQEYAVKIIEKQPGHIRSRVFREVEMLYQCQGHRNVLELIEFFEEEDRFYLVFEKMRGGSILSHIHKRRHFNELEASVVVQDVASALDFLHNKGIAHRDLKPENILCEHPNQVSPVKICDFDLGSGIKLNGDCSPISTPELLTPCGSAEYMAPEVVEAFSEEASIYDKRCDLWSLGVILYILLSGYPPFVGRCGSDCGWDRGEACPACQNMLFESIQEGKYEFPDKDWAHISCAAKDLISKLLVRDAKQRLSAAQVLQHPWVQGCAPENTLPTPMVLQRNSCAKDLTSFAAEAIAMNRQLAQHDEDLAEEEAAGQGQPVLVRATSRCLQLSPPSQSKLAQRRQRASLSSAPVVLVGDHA
# A549 [20] = experiment: Induction of apoptosis in human A549 cells assessed as viable cells at 1 uM after 48 hrs by AnnexinV-FITC/PI staining-based flow cytometric analysis (reference value: 88.8%); assay type: functional; conditions: A549, 48 h, read-out: Activity
# A549 [21] = experiment: Induction of apoptosis in human A549 cells assessed as late apoptotic cells at 1 uM after 48 hrs by AnnexinV-FITC/PI staining-based flow cytometric analysis (reference value: 7.66%); assay type: functional
# [22] = biological target: Interferon-induced, double-stranded RNA-activated protein kinase (Homo sapiens) (UniProt P19525); experiment: Inhibition of recombinant human PKR (252 to end residues) at 1 uM using RSRSRSRSRSRSRSR as substrate measured after 40 mins in presence of [gamma33P]ATP by scintillation counting method relative to control; how it was run: as §1
smiles,measurement,setting,value
CN(C)C(=O)c1cc2cnc(Nc3ccc(NC(=O)CCCCCCCN=C=S)cc3)nc2n1C1CCCC1,inhibition,[1],71%
same,inhibition,[2],1%
same,inhibition,[3],4%
same,inhibition,[4],23%
same,inhibition,[5],3%
same,inhibition,[6],7%
same,inhibition,[7],14%
same,inhibition,[8],7%
same,inhibition,[9],15%
same,inhibition,[10],22%
same,inhibition,[11],-3%
same,inhibition,[12],72%
same,inhibition,[13],23%
same,inhibition,[14],-5%
same,inhibition,[15],-7%
same,inhibition,[16],26%
same,inhibition,[17],88%
same,inhibition,[18],-7%
same,inhibition,[19],68%
same,viability at 1 µM,A549 [20],74.8%
same,Activity,A549 [21],16.4%
same,inhibition,[22],11%
